# Like-named read-outs stand apart in the source and are kept apart here. Positions of bridges follow the written chain, without caps; N, C: chain ends. Residues, ends and D or L forms follow the SMILES beside them. *: point of attachment. Fmoc = O=C(OCC1c2ccccc2-c2ccccc21)*
# Experiments:
# [1] = Proteolytic stability in trypsin, HPLC; format: in vitro ADME; conditions: trypsin (1 w/v%)
# Summary of the method: (§1)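 Test compound (2560 µM) incubated with 1 w/v% trypsin at 37 °C. Aliquots taken at 0.5, 1, 2, 4 and 6 h, diluted to 256 µM in 0.1% TFA/water and quantified by HPLC. Remaining peptide calculated as a time course; n=3.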
# [2] = Metabolic stability in liver tissue homogenate, HPLC; format: in vitro ADME; conditions: mouse liver tissue homogenate 50 mg/mL, 8 h, mean of n=3
# [3] = CMC determination with ANS fluorescent probe; format: physicochemical; conditions: in PBS
# Summary of the method: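 CMC is the crossing point of the 480 nm intensity plotted against log peptide concentration. A parallel run at 80 µM peptide adds LPS or LTA (final 1 µM) to test their effect on assembly.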
# [4] = LPS binding assay with BC probe; set-up: species or system E. coli; conditions: BC probe 10 µM, LPS 1 µM, Tris 50 mM pH 7.4; 0.125-64 µM peptide; n=3
# S. aureus CGMCC 1.90032 [5] = assay: Time-kill kinetics; format: cell-based, Staphylococcus aureus
# Summary of the method: (§2)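 Counts on MHA at 0, 0.5, 1, 2, 4, 6, 8, 10 and 24 h, in triplicate. MDK99 and MDK99.99 are the minimum times to 99% and 99.99% kill.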
# [6] = LTA binding assay with BC probe; set-up: species or system S. aureus; conditions: BC probe 10 µM, LTA 1 µM, Tris 50 mM pH 7.4; 0.125-64 µM peptide; n=3
# trypsin [7] = assay: Trypsin resistance of LPS-induced nanofibers versus nanoparticles, HPLC; format: in vitro ADME; conditions: n=3
# Summary of the method: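 Peptide (80 µM), LPS (1 µM) and trypsin (10 µM) combined in different orders. In one arm LPS pre-forms nanofibers before trypsin; in another peptide is pre-incubated with trypsin before LPS. A non-specific assembly condition serves as reference. Peptide retention measured by HPLC and expressed as a ratio to that reference; n=3.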
# [8] = Particle size of self-assembled AMPs; format: physicochemical; conditions: 80 µM peptide, SEM/TEM
# Summary of the method: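 Test compound at 80 µM, alone or with LPS or LTA (final 1 µM), imaged by SEM and TEM to assess assembly morphology and particle size.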
# ζ-potential = format: physicochemical; conditions: 80 µM in PBS pH 7.4, room temperature
# E. coli ATCC 25922 = assay: Serum stability test; format: in vitro ADME, Escherichia coli; conditions: 37°C, 8 h, MIC vs E. coli ATCC 25922
# E. coli CGMCC 1.90026 [9] = assay: Time-kill kinetics; format: cell-based, Escherichia coli; conditions: 1×, 2× or 4× MIC
# Summary of the method: as §2
# S. aureus CGMCC 1.90032 [10] = assay: Mouse mastitis model; format: in vivo; conditions: compared with NC group
# Summary of the method: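 Female ICR mice 10 d post-partum, separated from pups 2 h before infection. Under anaesthesia, nipple tip trimmed 0.5 mm. Mid-log S. aureus CGMCC 1.90032 (PBS-washed, 1×10^3 CFU/mL, 100 µL) inoculated via the fourth-pair nipple ducts. Test compound (100 or 200 µM) given intraductally 3 h post-infection. Groups: uninfected, untreated, ceftiofur sodium 200 µM. Mammary and spleen organ indices recorded.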
# E. coli CGMCC 1.90026 [11] = assay: Mutation-proof concentration; format: cell-based, Escherichia coli
# E. coli CGMCC 1.90026 [12] = assay: Membrane integrity, PI uptake by flow cytometry; format: cell-based, Escherichia coli; conditions: range over 5-80 µM and both E. coli strains (Fig. 7A, Figure S15A)
# Summary of the method: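 Clinical E. coli CGMCC 1.90026 treated with test compound at 5, 20, 40 or 80 µM. Propidium iodide-positive cells counted by flow cytometry as the membrane penetration rate.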
# S. aureus CGMCC 1.90032 [13] = assay: Mutation-proof concentration; format: cell-based, Staphylococcus aureus
# [14] = system: E. coli liposomes (polar lipid extracts); assay: Membrane fluidity assay, Laurdan GP; format: cell-based, Escherichia coli; conditions: 5-80 µM, 1 h, concentration-dependent, n=3
# S. aureus = assay: Membrane fluidity assay, Laurdan GP; format: cell-based, Staphylococcus aureus; conditions: 5-80 µM, 1 h, n=3
# E. coli = assay: Cytoplasmic membrane potential, DiSC3; format: cell-based, Escherichia coli; conditions: DiSC3-5, 5-80 µM, no dose-dependent effect
# Summary of the method: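 Clinical isolate E. coli CGMCC 1.90026 exposed to test compound. Cytoplasmic membrane potential change followed with the potentiometric dye DiSC3-5.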
# E. coli CGMCC 1.90026 [15] = assay: Mouse mastitis model; format: in vivo
# Summary of the method: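 Female ICR mice 10 d post-partum, pups removed 2 h before infection. Under anaesthesia, 0.5 mm trimmed from the fourth nipple pair. Mid-log E. coli CGMCC 1.90026 (PBS-washed, 5×10^3 CFU/mL, 100 µL) given through the nipple duct. 3 h later, test compound (100 or 200 µM) given via the mammary duct. Groups: uninfected, untreated, ceftiofur sodium 200 µM. Mammary TNF-α, IL-1β, IL-6 and IL-2 measured.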
# trypsin [16] = assay: Proteolytic stability in trypsin, HPLC; format: in vitro ADME; conditions: 1 w/v% trypsin, after 4 h, HPLC
# Summary of the method: as §1
# mouse erythrocytes = assay: Hemolysis assay; format: cell-based; conditions: 128 μM peptide, 8% mouse erythrocytes, 1 h, OD 540 nm; n=5
# Summary of the method: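 Test compound (1–128 µM final) mixed 1:1 by volume with 8% mouse erythrocytes, 37 °C, 1 h. Spun 1500 rpm, 5 min, and supernatant A540 read. PBS set 0% and 0.1% Triton X-100 set 100%. Hemolysis (%) = (A_peptide−A0)/(A100−A0)×100.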
# [17] = cited from earlier work
# [18] = in comparison to self-assembled nanoparticles CPC-2; cited from earlier work
# [19] = cited from earlier work; remark: listed apart in the source
molecule,measurement,setting,value
CC(C)C[C@H](NC(=O)[C@H](CCCCN)NC(=O)OCC1c2ccccc2-c2ccccc21)C(=O)N[C@H](C(=O)N[C@@H](Cc1ccccc1)C(=O)N[C@@H](Cc1ccccc1)C(=O)N[C@@H](CCCCN)C(=O)NCC(=O)N[C@@H](Cc1ccccc1)C(=O)N[C@@H](C)C(=O)N[C@@H](Cc1c[nH]c2ccccc12)C(=O)N[C@@H](CC(N)=O)C(=O)N[C@H](C(=O)N[C@H]1CSSC[C@@H](C(=O)N[C@@H](Cc2c[nH]cn2)C(=O)N[C@@H](CCCNC(=N)N)C(=O)N[C@@H](CCCNC(=N)N)C(=O)N[C@@H](C)C(=O)N[C@@H](CC(N)=O)C(N)=O)NC(=O)[C@H](C(C)C)NC(=O)[C@H](CCCNC(=N)N)NC(=O)[C@H](C(C)C)NC(=O)CNC(=O)[C@H](CC(N)=O)NC(=O)[C@H](CCCNC(=N)N)NC(=O)[C@H](Cc2ccc(O)cc2)NC(=O)[C@H](C(C)C)NC1=O)C(C)C)C(C)C [FKN] (Fmoc-KLVFFKGFAWNVCVYRNGVRVCHRRAN-NH2; disulfide 13-22),"remaining at 6 h, 2560 µM","[1]; peptide retention rate, 1 w/v% trypsin, 6 h, HPLC, mean of n=3",44.2%
same,peptide retention rate in liver tissue,[2],33.93%
same,critical micelle concentration (CMC),"[3]; ANS 25.6 µM, 1 h, fluorescence at 480 nm vs log concentration",7.94 µM
same,affinity to LPS of E. coli,[4],even greater than that of N6
same,time to complete kill,S. aureus CGMCC 1.90032 [5]; various concentrations,≤ 1 h
same,affinity to LTA of S. aureus,[6],even greater than that of N6
same,protein retention rate of nanofibers,"trypsin [7]; 80 µM peptide pre-incubated with LPS 1 µM, then trypsin 10 µM 0.5 h",90.1%
same,protein retention rate of nanoparticles,"trypsin [7]; 80 µM peptide without LPS pre-assembly, trypsin 10 µM 0.5 h",76.63%
same,particle sizes of nanoparticles,[8],69.78±11.56 nm
same,zeta-potential,ζ-potential,24 mV
same,MIC after incubation in 25% serum,E. coli ATCC 25922,stable MICs
same,time to complete eradication,E. coli CGMCC 1.90026 [9],≤ 4 h
CC(C)[C@@H]1NC(=O)CNC(=O)[C@H](CC(N)=O)NC(=O)[C@H](CCCNC(=N)N)NC(=O)[C@H](Cc2ccc(O)cc2)NC(=O)[C@H](C(C)C)NC(=O)[C@@H](NC(=O)[C@@H](NC(=O)[C@H](CC(N)=O)NC(=O)[C@H](Cc2c[nH]c3ccccc23)NC(=O)[C@H](C)NC(=O)[C@H](Cc2ccccc2)NC(=O)CN)C(C)C)CSSC[C@@H](C(=O)N[C@@H](Cc2c[nH]cn2)C(=O)N[C@@H](CCCNC(=N)N)C(=O)N[C@@H](CCCNC(=N)N)C(=O)N[C@@H](C)C(=O)N[C@@H](CC(N)=O)C(N)=O)NC(=O)[C@H](C(C)C)NC(=O)[C@H](CCCNC(=N)N)NC1=O [N6] (H-GFAWNVCVYRNGVRVCHRRAN-NH2; disulfide 7-16),self-assembly by ANS fluorescence,[3]; fluorescence in direct correlation with concentration,incapable of self-assembling
same,MDK99,S. aureus CGMCC 1.90032 [5]; minimum time for 99% sterilization,1.45 h
same,MDK99.99,S. aureus CGMCC 1.90032 [5]; minimum time for 99.99% sterilization,1.99 h
same,indices of the mammary gland and spleen,S. aureus CGMCC 1.90032 [10],significantly decreased
same,SI (MPCs/MIC),E. coli CGMCC 1.90026 [11],6.4
same,membrane penetration rates toward E. coli,E. coli CGMCC 1.90026 [12],2.34 -80.7%
same,SI (MPCs/MIC),S. aureus CGMCC 1.90032 [13],6.4
same,Laurdan GP (membrane fluidity),[14],significant increase in Laurdan GP
same,time to complete eradication,E. coli CGMCC 1.90026 [9],≤ 4 h
same,Laurdan GP (membrane fluidity),S. aureus,also increased
same,plasma membrane depolarization,E. coli,underwent depolarization
same,histopathology of mammary gland (HE),E. coli CGMCC 1.90026 [15],significant improvement in inflammatory symptoms
same,"levels of inflammatory factors (TNF-α, IL-1ß, IL-6 and IL-2) in mammary tissue","E. coli CGMCC 1.90026 [15]; 100 or 200 µM, ELISA, n=4",significantly reduced
CC(C)[C@@H]1NC(=O)CNC(=O)[C@H](CC(N)=O)NC(=O)[C@H](CCCNC(=N)N)NC(=O)[C@H](Cc2ccc(O)cc2)NC(=O)[C@H](C(C)C)NC(=O)[C@@H](NC(=O)[C@@H](NC(=O)[C@H](CC(N)=O)NC(=O)[C@H](Cc2c[nH]c3ccccc23)NC(=O)[C@H](C)NC(=O)[C@H](Cc2ccccc2)NC(=O)CN)C(C)C)CSSC[C@@H](C(=O)N[C@@H](Cc2cnc[nH]2)C(=O)N[C@@H](CCCNC(=N)N)C(=O)N[C@@H](CCCNC(=N)N)C(=O)N[C@@H](C)C(=O)N[C@@H](CC(N)=O)C(N)=O)NC(=O)[C@H](C(C)C)NC(=O)[C@H](CCCNC(=N)N)NC1=O [N6] (H-GFAWNVCVYRNGVRVCHRRAN-NH2; disulfide 7-16),"metabolised at 0.5 h, 2560 µM",[1],> 50%
same,degradation in trypsin,trypsin [16],completely degraded
same,peptide retention rate in liver tissue,[2],less than 9.76%
same,MIC after incubation in 25% serum,E. coli ATCC 25922,twofold
same,hemolysis rate,mouse erythrocytes,no hemolysis
BP-KFFVLK-RLKLILKSK [BET],time to complete transformation from nanoparticles to nanofibers,[17]; LPS induction,72 h
BP-KLVFF -RLYLRIGRR [HDMP],time to complete transformation from nanoparticles to nanofibers,[17]; LTA induction,48 h
Chitosan-GPLGVRGC-PEG2000- CGGG(KLAKLAK)2 [CPC-1],prolongation of the half-life at the site of infection,[18],fourfold
FLGALFRALSRLL [PTP-7],stability in serum,[19]; before self-assembly,2 h
same,stability in serum,[19]; by self-assembly technology,more than 5 h

# From article PMC11526549 (Journal of Nanobiotechnology, 2024)
